The source made the active and inactive calls. The calls are words filed in the database; no cut-off is given here.
Experiments:
Format in all cases: functional
[1] = species on record: Cavia porcellus; assay: Compound was tested for its ability to cause contraction of guinea pig ileum; Inactive
[2] = species on record: Cavia porcellus; assay: Compound was tested for its ability to cause contraction of guinea pig ileum; Active
[3] = species on record: Cavia porcellus; assay: Potency for guinea pig ileum contraction relative to acetylcholine
Summary of the method: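 Ileal strip held in an oxygenated (95% O2/5% CO2) buffer bath under 1-g tension, with contraction magnitude recorded on a dynograph. An acetylcholine control response curve was run first, then a test compound curve after tissue recovery. The value is the ratio of the doses giving 50% of maximal response.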

[4] = species on record: Cavia porcellus; assay: Concentration required for half-maximal contraction of guinea pig ileum

Row | Structure (SMILES) | Activity [1] | further results
1 | CCCCCCCCCCCCCCCC1CCC(COP(=O)(O)O)O1 (stereo not drawn) | inactive | 
2 | CCCCCCCCCCCCCCCC1OC(COP(=O)(O)O)CS1 (stereo not drawn) | inactive | 
3 | CCCCCCCCCCCCCCCC1COC(COP(=O)(O)O)CO1 (stereo not drawn) | inactive | 
4 | CCCCCCCC/C=C/CCCCCCCC1OCC(COP(=O)([O-])O)O1.[Na+] (cis isomer) |  | Activity [2]: Active; Potency [3]: 0.4%
5 | CCCCCCCC/C=C/CCCCCCCC1OC(COP(=O)(O)O)CS1 (cis isomer) | inactive | 
6 | CCCCCCCCCCCCCCCC1OCC(COP(=O)(O)O)O1 (stereo not drawn) | inactive | 
7 | CCCCCCCC/C=C/CCCCCCCC1CCC(COP(=O)(O)O)O1 (stereo not drawn) | inactive | 
8 | CCCCCCCC/C=C/CCCCCCCC1COC(COP(=O)([O-])O)CO1.[Na+] (stereo not drawn) |  | Concentration [4]: 16 µM; Activity [2]: Active; Potency [3]: 0.05%
9 | CCCCCCCC/C=C/CCCCCCCC1CCC(COP(=O)(O)O)C1 (cis isomer) | inactive | 
10 | CCCCCCCCCCCCCCCC1CCC(COP(=O)(O)O)C1 (stereo not drawn) | inactive | 
